An excerpt weighted towards active compounds, which were near 2.6% of everything screened.
Ecoli rRNA inh – reduced GFP signal of wild-type E. coli, primary screen, bacterial rRNA inhibitor project, GFP/RFP fluorescence, OD600, single point | E. coli WT GFP vs humanized-ribosome RFP mutants, 24 h; hits give low values; DMSO median 0, no signal -100 | GFP signal change (wild-type ribosome), % (test concentration not listed) | 350,000 compounds, 1.6% hits | AID 720706, 2013;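 active = significant combined selectivity score with lowered wild-type GFP, culture density cut under 30%, mutant RFP and density less affected; inactive = any of these conditions unmet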
PvdQ inh – P. aeruginosa PvdQ acylase inhibitors, primary screen, biochemical, fluorescence, plate reader and imaging, single point; PvdQ acylase [Pseudomonas aeruginosa LESB58]; purified PvdQ acylase; inhibition, % at 10 µM; 340,000 compounds, 0.063% hits; in the data active = inhibition above about 30%, passing the limit was not always enough; inconclusive = no clear call, values can overlap the other calls;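 note: 0% = vehicle neutral wells and 100% = reference inhibitor wells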
dFosB act – activators of delta FosB homodimer, primary screen, biochemical, fluorescence polarization, TAMRA-CDK5 oligo, single point | Protein FosB (Mus musculus), P13346 | purified delta FosB; percent of positive-control signal above neutral wells | activation, % at 25 µM | 340,000 compounds, 0.99% hits;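 active = mean activation above about 17%, with every replicate also reaching it, limit read from the data, passing the limit was not always enough; inconclusive = only one of the two conditions met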
Target sequence (P13346 whole entry, looked up): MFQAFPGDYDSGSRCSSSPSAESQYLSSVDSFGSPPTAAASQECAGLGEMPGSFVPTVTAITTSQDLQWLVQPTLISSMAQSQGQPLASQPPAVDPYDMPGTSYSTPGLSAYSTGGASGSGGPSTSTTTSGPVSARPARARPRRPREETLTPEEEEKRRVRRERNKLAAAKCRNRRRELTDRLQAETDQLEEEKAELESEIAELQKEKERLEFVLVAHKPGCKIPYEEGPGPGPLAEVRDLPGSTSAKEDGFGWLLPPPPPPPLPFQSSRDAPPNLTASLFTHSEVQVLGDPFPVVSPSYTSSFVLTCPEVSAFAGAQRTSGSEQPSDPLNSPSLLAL
Xi reactivation – activators of inactive X chromosome reactivation, primary screen, imaging, XiGFP fibroblasts, GFP high-content imaging, set 2 | XiGFP mouse fibroblasts, % GFP-positive cells imaging, 3 d; cells co-treated with 5-aza-dC sensitizer; scaled so ellipticine positive control = 100% | activation, % at 7.58 µM | 360,000 compounds, 0.055% hits | AID 743238, 2013;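 active = mean normalized replicate activation at least 10% and every replicate at or above 10%; inconclusive = only one of the two criteria met; inactive = mean below 10% and not all replicates reach 10%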;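 note: 0% = median of on-plate neutral control wells and 100% = ellipticine 6 µM median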
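Schedule: 3 d treatment, 15 min room-temperature fixation; system: 68-5-11 XiGFP fibroblast line; buffer or medium: DMEM plus 5-aza-dC sensitizer; control set: ellipticine 6 µM positive control; compound: one concentration, pinned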
SR-BI HDL uptake – inhibitors of SR-BI mediated HDL lipid uptake, primary screen, ldlA[mSR-BI] cells, fluorescence, single point; AID 488896, 2010; ldlA[mSR-BI] CHO cells, DiI-HDL uptake fluorescence, 3 h; Scavenger receptor class B member 1 (Mus musculus), Q61009; inhibition, % at 12.5 µM; 320,000 compounds, 0.96% hits;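 active = mean replicate inhibition of at least 70% and a set share of replicates each scoring 70 or more; inconclusive = meets just one of the two criteria; inactive = fails both criteria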;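 note: 0% = median of neutral control wells and 100% = median of positive control wells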
SR-BI DiI-HDL act – activators of SR-BI mediated DiI-HDL uptake, primary screen, ldlA[mSR-BI] CHO cells, DiI fluorescence; 3 h; 100 = double the neutral-control signal; activation, % at 12.5 µM; 320,000 compounds, 0.096% hits;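 active = mean replicate activation of at least 60% and every replicate at or above 60%; inconclusive = mean or all-replicate condition met, but not both; inactive = mean below 60% and not all replicates reaching 60%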;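 note: 0% = median plate neutral-control signal and 100% = twice that signal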
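material = CHO ldlA[mSR-BI] cells | medium = Ham's F12 with 0.5% BSA, HEPES 25 mM, pH 7.4 | reagent = fluorescent DiI-HDL, 10 µg/mL final | compound dosing = single-point compound dose | incubation = 3 h, 37 °C | measured by = bottom-read fluorescence, 550/595 nm | measure = HDL uptake via cellular fluorescence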
AID977621 – growth inhibition of wild-type GFP E. coli, dose response, H69 mutant RFP, cherry-pick; shares compounds with Ecoli rRNA inh; E. coli wild-type GFP strain growth, fluorescence, 24 h; activity change, negative = inhibition at 50 µM; 1,900 tested, under 10 active; AID 977621, 2014;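 active = Wild-type ribosome reporter drop at least double the humanized mutant ribosome reporter drop, growth loss under a set limit; inconclusive = no clear call, values can overlap the other calls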;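 note: wild-type GFP and H69 mutant RFP strains grown together 50/50 in each well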
AID977628 – E. coli growth inhibition, wild-type GFP versus h24 humanized RFP strain, dose response, h24 mutant RFP vs wild-type GFP, cherry-pick; 1,900 tested, under 10 active; shares compounds with Ecoli rRNA inh; E. coli WT GFP strain growth, fluorescence, 24 h; activity change, negative = inhibition at 50 µM;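 active = compound lowering the normal-ribosome reporter at least twice as much as the humanized-ribosome reporter, growth loss under a set limit; inconclusive = no clear call, values can overlap the other calls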;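 note: wild-type GFP and h24 humanized RFP strains co-cultured 1 to 1 per well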
* marks the source's active call; other numbers are inactive results; ? = inconclusive; . = no result given; ! = not confirmed by another sample.

SMILES	Ecoli rRNA inh	PvdQ inh	dFosB act	Xi reactivation	SR-BI HDL uptake	SR-BI DiI-HDL act	AID977621	AID977628
C/C=C(/C)C(=O)Nc1cccc(C2=NOC3(C2)C[C@@H](C(N)=O)N(C(=O)/C=C/CC)C3)c1 (stereo not given in full)	1.8	-10.7	-3.2	0.0	21.8	-21.8	.	.
COc1ccc(Nc2nc(N)c([N+](=O)[O-])c(N3CCCC3)n2)cc1	-20.8*	-13.8	2.3	0.0	53.8	-53.8	5.67	-5.46
C(=N\c1c(-c2ccccc2)nc2n1CCS2)/c1ccccc1	.	6.7	-8.5	.	34.0	-34.0	.	.
CCN(c1cc(C)cc(C)c1)S(=O)(=O)c1nnc(NC(=O)C(C)C)s1	5.8	-10.0	-5.9	0.0	47.5	-47.5	.	.
COc1cccc(CNC(=O)CCn2c(=O)c3cccn3c3cccnc32)c1	14.9	0.0	-4.5	0.0	33.5	-33.5	.	.
CSc1nc(N)c(C#N)c(-c2ccc(Cl)cc2)c1C#N	.	6.5	3.2	.	11.6	-11.6	.	.
COc1ccc(-c2csc(N)n2)cc1F	-17.4*	1.4	-13.7	-0.1	-4.8	4.8	-5.95	-3.15
COc1ccc(Cc2nnc(Nc3ccc(C)cc3)o2)cc1OC	-19.4*	-3.2	-5.0	0.1	-6.7	6.7	.	-14.3
CCOC(=O)Cc1csc(SCC(=O)Nc2cc(C)ccc2OC)n1	-24.1*	3.4	-3.6	0.0	-4.8	4.8	.	?
O=C(CCCn1c(=S)[nH]c2ccsc2c1=O)Nc1ccc2c(c1)OCCO2	-20.7*	-2.8	-3.0	0.0	14.2	-14.2	-10.6	.
COc1ccc(-c2ccc(-c3noc(-c4ccccc4OC)n3)c(OC)n2)cc1	.	-12.1	-1.2	.	55.2	-55.2	.	.
CC(C)C[C@@H](CSc1ccccc1)N1CCN(CC(C)C)CCC1=O	-23.2*	-2.7	-1.6	-0.7	-17.8	17.8	?	.
COCCNC(=O)CN1CCN(S(=O)(=O)c2ccc3c(c2)CCCC3)CC1	-0.9	1.1	-1.5	0.1	-15.2	15.2	.	.
CCC1(C(=O)OC)CCc2c(cc(OC)c3ccccc23)C1=O (stereo not given)	-26.9*	-7.6	-4.7	.	.	.	-6.55	-11.8
COCc1nnc(NC(=O)c2ccc(S(=O)(=O)N3CCCC3)cc2)o1	-23.2*	-2.5	-2.4	0.1	-3.4	3.4	-16.1	.
CCCNC(=O)c1ccc(N2CCC3(CC2)CC(c2ccccc2)=NO3)c([N+](=O)[O-])c1	-9.7	3.7	-2.0	0.1	34.4	-34.4	.	.
Cn1c(Cc2ccc3c(c2)OCO3)nnc1SCC(=O)NC(C)(C)C	9.5	4.2	-9.0	-0.5	-7.0	7.0	.	.
Cc1ccc(-c2c(=O)n(O)c3ccccc3[n+]2[O-])cc1	-16.8*	-4.1	2.9	0.0	-1.1	1.1	-5.55	?
CCOc1ccc(CCNC(=O)CN2C(=O)CCSc3ccccc32)cc1	-20.4*	-5.0	1.2	0.2	-0.3	0.3	.	?
CN(C)/C=C1/N=C(c2ccccc2)OC1=O	.	3.9	-1.3	.	-11.9	11.9	.	.
N#Cc1cccc(-c2ccc3c(c2)[C@@H]2[C@@H](CCN2S(=O)(=O)c2cccc(F)c2)[C@H](CO)N3)c1	-19.1*	.	.	0.0	.	.	?	.
Cc1nc(SCC(=O)Nc2c(C)nn(C)c2C)c2cnn(-c3ccccc3)c2n1	.	-3.6	7.1	.	24.1	-24.1	.	.
O=C(CNC(=O)c1cccs1)N=Nc1c(O)[nH]c2ccc(Br)cc12	2.9	-5.1	-7.4	0.0	1.3	-1.3	.	.
COc1ccc(OC)c(-c2csc(NC(=O)C3COc4ccccc4O3)n2)c1 (stereo not given)	-22.8*	5.4	6.5	0.0	6.9	-6.9	-4.45	.
NC(=O)c1ccsc1NC(=O)COC(=O)CCOc1ccccc1	-22.6*	-16.0	-7.4	-0.2	-7.7	7.7	-16.5	.
SMILES	Ecoli rRNA inh	PvdQ inh	dFosB act	Xi reactivation	SR-BI HDL uptake	SR-BI DiI-HDL act	AID977621	AID977628
CSc1cccc(NC(=O)CCNC(=O)c2ccco2)c1	0.7	-7.9	-1.2	0.2	1.1	-1.1	.	.
C=C1CCN([C@@H](C)C(=O)NCc2ccc(OC)cc2)S(=O)(=O)c2ccccc21	-0.9	-8.6	-4.7	0.0	11.4	-11.4	.	.
CCOc1ccc2nc(N3CCC(C(=O)N4CCN(C5CCCCC5)CC4)CC3)sc2c1	5.5	-15.1	-9.6	0.2	?	-71.2	.	.
Cc1ccc(C(=O)Nc2cccc(N(C)S(C)(=O)=O)c2)cc1S(=O)(=O)Nc1ccccc1	-19.6*	-6.2	-19.8	.	17.4	-17.4	?	.
O=[N+]([O-])c1ccccc1CN1CCN(S(=O)(=O)c2ccccc2)CC1	-24.8*	21.3	0.1	0.2	-11.0	11.0	?	?
Cc1cc(C)n(CCC(=O)N/N=C/c2c(O)ccc3ccccc23)n1	4.7	4.1	-6.2	-0.2	.	.	.	.
CC(=O)Nc1ccc(S(=O)(=O)Nc2ccc(C)c([N+](=O)[O-])c2)cc1	-25.6*	-10.7	-10.7	0.0	-3.8	3.8	.	?
O=C(c1ccccc1)C1Oc2ccccc2C2CC(c3cccs3)=NN12 (stereo not given)	-21.0*	2.4	6.8	0.2	0.8	-0.8	-0.115	-5.88
Clc1ccc2nc(CN3CCCc4ccccc43)cn2c1	-20.0*!	-9.1	-5.3	.	22.9	-22.9	-8.95	.
O=C(N[C@H]1CC1c1ccccc1)c1ccc([N+](=O)[O-])cc1 (stereo not given in full)	-28.1*	-11.5	1.3	0.1	8.7	-8.7	?	-7.85
CCOc1ccc(C(=O)COC(=O)Cc2n[nH]c(=O)c3ccccc23)cc1	3.5	-11.9	-2.5	0.3	-16.9	16.9	.	.
O=C(NCCc1ccccn1)c1cccc(S(=O)(=O)N2CCc3ccccc32)c1	-18.1*	-16.8	1.8	0.2	3.3	-3.3	.	?
CNC(=S)NC1CC2CCCC(C1)N2Cc1ccc(C)cc1 (stereo not given)	11.4	8.1	-15.6	0.4	-16.4	16.4	.	.
O=C(CCNC(=O)c1ccco1)Nc1cccc(Br)c1	-19.6*	-11.3	3.0	0.0	-14.1	14.1	-19.8	?
COCCNC(=O)C[C@H]1CC[C@H]2[C@H](COc3ccc(NC(=O)COC)cc3C(=O)N2C)O1	2.3	.	.	0.2	.	.	.	.
